Assay results published in ChEMBL document CHEMBL1130999, “GPIIb/IIIa integrin antagonists with the new conformational restriction unit, trisubstituted beta-amino acid derivatives, and a substituted benzamidine structure” (J Med Chem, 1998).

Experiments:
[1] = molecular target: Integrin alpha-IIb/beta-3 (Homo sapiens, UniProt P05106+P08514); experiment: Binding affinity to human fibrinogen receptor; type: protein-complex assay
Outline: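 Competitive solid-phase ELISA. Plates were coated with 5 µg/mL human GPIIb/IIIa overnight at 4 °C and blocked 3 h at room temperature with 35 mg/mL BSA in 50 mM Tris, 100 mM NaCl, 2 mM CaCl₂, 0.02% NaN₃, pH 7.4. Human fibrinogen solution (30 µg/mL as added) plus inhibitor was incubated 3 h at room temperature. Bound fibrinogen was detected with alkaline phosphatase-conjugated anti-human fibrinogen antibody.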

[2] = species on record: Homo sapiens; experiment: Inhibition of collagen-induced platelet aggregation in human platelet-rich plasma; type: functional
Outline: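 Human citrated PRP (160g, 15 min, room temperature) with platelet-poor plasma as reference. Samples at various concentrations were added at 37 °C 1 min before 5 µg/mL collagen. Aggregation was read as the increase in light transmission. Percent inhibition of aggregation rate versus control gave IC50 from dose-inhibition curves. Values are means ± SEM of three experiments; GRGDS peptide served as reference.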

[3] = Elimination T1/2 in Guinea pig (IV dose); details: in vivo, read-out: T1/2 beta
[4] = Cmax in rat (PO dose); type: ADME, organism-based; parameters: route oral; details: in vivo
Outline: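 Male Sprague-Dawley rats (190-210 g) were fasted overnight with water available. Dosing was 10 mg/kg po as a suspension in 2% arabic gum. Jugular vein blood was drawn at 30, 60 and 120 min, and active-form plasma levels were measured by HPLC. Cmax is the highest of these three time points.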

[5] = Tmax in rat (PO dose); details: in vivo
[6] = Elimination T1/2 in Guinea pig (IV dose); details: in vivo

Chain of Integrin alpha-IIb/beta-3 (P05106 27-788 limits assumed): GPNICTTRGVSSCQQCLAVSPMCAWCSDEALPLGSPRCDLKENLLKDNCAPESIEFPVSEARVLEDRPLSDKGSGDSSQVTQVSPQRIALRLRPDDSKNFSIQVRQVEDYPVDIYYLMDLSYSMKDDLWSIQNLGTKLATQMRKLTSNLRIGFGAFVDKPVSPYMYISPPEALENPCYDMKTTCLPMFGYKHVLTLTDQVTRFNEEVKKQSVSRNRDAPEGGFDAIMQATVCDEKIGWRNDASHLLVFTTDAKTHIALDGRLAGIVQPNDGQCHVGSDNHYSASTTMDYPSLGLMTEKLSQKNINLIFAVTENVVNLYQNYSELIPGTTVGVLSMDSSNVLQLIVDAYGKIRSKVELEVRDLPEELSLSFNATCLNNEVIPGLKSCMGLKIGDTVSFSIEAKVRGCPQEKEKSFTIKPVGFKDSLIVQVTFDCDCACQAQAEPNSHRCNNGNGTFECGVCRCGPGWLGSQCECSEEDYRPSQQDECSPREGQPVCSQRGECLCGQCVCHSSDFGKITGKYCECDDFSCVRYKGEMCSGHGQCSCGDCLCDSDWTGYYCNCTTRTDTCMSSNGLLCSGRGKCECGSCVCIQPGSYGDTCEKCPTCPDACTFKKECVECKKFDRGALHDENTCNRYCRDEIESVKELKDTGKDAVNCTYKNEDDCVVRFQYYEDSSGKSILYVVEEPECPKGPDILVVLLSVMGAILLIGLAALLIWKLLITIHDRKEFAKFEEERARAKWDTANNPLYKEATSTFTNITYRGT
Chain of Integrin alpha-IIb/beta-3 (P08514 32-887 limits assumed): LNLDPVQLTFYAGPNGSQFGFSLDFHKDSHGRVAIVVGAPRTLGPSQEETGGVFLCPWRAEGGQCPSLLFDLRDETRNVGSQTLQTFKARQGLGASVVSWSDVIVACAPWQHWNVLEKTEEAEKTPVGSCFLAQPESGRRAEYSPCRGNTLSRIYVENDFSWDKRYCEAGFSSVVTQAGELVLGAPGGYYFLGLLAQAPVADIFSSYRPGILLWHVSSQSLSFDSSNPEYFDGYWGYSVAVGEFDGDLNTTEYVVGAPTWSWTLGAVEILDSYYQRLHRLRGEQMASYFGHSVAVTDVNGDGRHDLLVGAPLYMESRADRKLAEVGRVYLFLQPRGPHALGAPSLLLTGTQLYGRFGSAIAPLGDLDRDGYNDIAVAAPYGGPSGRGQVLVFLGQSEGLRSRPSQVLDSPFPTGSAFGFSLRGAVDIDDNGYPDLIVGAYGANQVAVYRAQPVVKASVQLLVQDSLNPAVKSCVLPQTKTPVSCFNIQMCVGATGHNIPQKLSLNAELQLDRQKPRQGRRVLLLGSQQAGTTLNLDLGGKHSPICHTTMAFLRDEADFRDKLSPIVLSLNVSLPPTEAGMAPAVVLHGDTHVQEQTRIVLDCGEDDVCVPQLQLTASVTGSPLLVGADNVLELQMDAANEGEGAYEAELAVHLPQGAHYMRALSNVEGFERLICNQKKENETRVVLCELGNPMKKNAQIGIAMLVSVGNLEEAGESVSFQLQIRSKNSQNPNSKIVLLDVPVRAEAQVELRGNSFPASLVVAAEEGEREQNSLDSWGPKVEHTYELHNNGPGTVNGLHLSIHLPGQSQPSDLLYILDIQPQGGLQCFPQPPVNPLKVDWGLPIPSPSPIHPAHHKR
Chain of Integrin alpha-IIb/beta-3 (P08514 891-1039 limits assumed): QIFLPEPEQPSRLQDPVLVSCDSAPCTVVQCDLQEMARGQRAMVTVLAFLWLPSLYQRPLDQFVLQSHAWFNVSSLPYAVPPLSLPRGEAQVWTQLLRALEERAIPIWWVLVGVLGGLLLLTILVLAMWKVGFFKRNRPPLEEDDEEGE

| SMILES | IC50 [1] [nM] | IC50 [2] [nM] | half-life [3] [h] | Cmax [4] [ng/mL] | Tmax [5] [h] | half-life [6] [h] |
| --- | --- | --- | --- | --- | --- | --- |
| CCCCCC(NC(=O)c1ccc(C(=N)N)cc1)C(C)(C)C(=O)N1CCC(CC(=O)O)CC1 (stereo not given) | 22.3 | 160 | 0.517 |  |  |  |
| CC(C)(C(=O)N1CCC(CC(=O)O)CC1)C(NC(=O)c1ccc(C(=N)N)cc1)c1cccc(Cl)c1 (stereo not given) | 31.3 | 250 | 2.5 |  |  |  |
| CCOC(=O)CC1CCN(C(=O)C(C)(C)C(CC)NC(=O)c2ccc(C(=N)N)cc2F)CC1 (stereo not given) | 2.7 | 62 | 1.48 | 90 | 0.5 |  |
| CC(C)(C(=O)N1CCC(CC(=O)O)CC1)C(NC(=O)c1ccc(C(=N)N)cc1)c1ccccc1 (stereo not given) | 25.3 | 230 |  |  |  | 0.533 |
| CCOC(=O)CC1CCN(C(=O)C(C)(C)C(CC)NC(=O)c2ccc(C(=N)N3CCSC3)cc2F)CC1 (stereo not given) | 2.3 | 45 | 1.83 | 1210 | 0.5 |  |
| CCCCC(NC(=O)c1ccc(C(=N)N)cc1)C(C)(C)C(=O)N1CCC(CC(=O)O)CC1 (stereo not given) | 3.8 | 82 | 1.03 |  |  |  |
| CC(C)(/C=C/C(=O)c1ccc(C(=N)N)cc1)C(=O)N1CCC(CC(=O)O)CC1 | 36 | 310 |  |  |  |  |
| CC(C)(CNC(=O)c1ccc(C(=N)N)cc1)C(=O)N1CCC(CC(=O)O)CC1 | 125 |  |  |  |  |  |
| CC(C)(C(=O)N1CCC(CC(=O)O)CC1)C(NC(=O)c1ccc(C(=N)N)cc1)c1ccc(Cl)cc1 (stereo not given) | 34.7 | 660 | 1.2 |  |  |  |
| CCCCC(NC(=O)c1ccc(C(=N)N)cc1F)C(C)(C)C(=O)N1CCC(CC(=O)O)CC1 (stereo not given) | 5.7 | 81 | 1.3 |  |  |  |
| CC(C)CC(NC(=O)c1ccc(C(=N)N)cc1)C(C)(C)C(=O)N1CCC(CC(=O)O)CC1 (stereo not given) | 2.7 | 81 | 0.917 |  |  |  |
| CCOC(=O)CC1CCN(C(=O)C(C)(C)C(CC)NC(=O)c2ccc(C(=N)N3CCN(c4ccc(F)cc4)CC3)cc2F)CC1 (stereo not given) | 5.6 | 79 | 0.417 | 232 | 1 |  |
| CCCC(NC(=O)c1ccc(C(=N)N)cc1)C(C)(C)C(=O)N1CCC(CC(=O)O)CC1 (stereo not given) | 5.1 | 82 | 0.9 |  |  |  |
| CC(C)(C(=O)N1CCC(CC(=O)O)CC1)C(NC(=O)c1ccc(C(=N)N)cc1)c1ccc2ccccc2c1 (stereo not given) | 21 | 380 | 0.85 |  |  |  |
| CC(C)(C(=O)N1CCC(CC(=O)O)CC1)C(CCc1ccccc1)NC(=O)c1ccc(C(=N)N)cc1 (stereo not given) | 47.3 | 160 | 0.767 |  |  |  |
| CC(NC(=O)c1ccc(C(=N)N)cc1)C(C)(C)C(=O)N1CCC(CC(=O)O)CC1 (stereo not given) | 5.3 | 82 | 0.883 |  |  |  |
| CC(C)C(NC(=O)c1ccc(C(=N)N)cc1)C(C)(C)C(=O)N1CCC(CC(=O)O)CC1 (stereo not given) | 8.6 | 150 | 0.8 |  |  |  |
| CCOC(=O)CC1CCN(C(=O)C(C)(C)C(CC)NC(=O)c2ccc(C(=N)N3CCC(O)CC3)cc2F)CC1 (stereo not given) | 5.8 | 48 | 3.5 | 290 | 1 |  |
| C/C=C/C(NC(=O)c1ccc(C(=N)N)cc1)C(C)(C)C(=O)N1CCC(CC(=O)O)CC1 (stereo not given) | 13 | 170 | 0.933 |  |  |  |
| CN(C(=O)c1ccc(C(=N)N)cc1)C(c1ccccc1)C(C)(C)C(=O)N1CCC(CC(=O)O)CC1 (stereo not given) | 21.3 | 300 | 1.42 |  |  |  |
| CC(C)(C(=O)N1CCC(CC(=O)O)CC1)C(NC(=O)c1ccc(C(=N)N)cc1)c1cccc(O)c1 (stereo not given) | 2.6 | 76 | 1.08 |  |  |  |
| CC(C)(C(=O)N1CCC(CC(=O)O)CC1)C(NC(=O)c1ccc(C(=N)N)cc1)c1ccc(O)cc1 (stereo not given) | 23.7 | 220 | 1.05 |  |  |  |
| CCC(NC(=O)c1ccc(C(=N)N)cc1)C(C)(C)C(=O)N1CCC(CC(=O)O)CC1 (stereo not given) |  | 85 | 1.3 |  |  |  |
| CCOC(=O)CC1CCN(C(=O)C(C)(C)C(CC)NC(=O)c2ccc(C(=N)N3CCOCC3)cc2F)CC1 (stereo not given) | 4 | 160 | 4.62 | 922 | 0.5 |  |
| C#CCN(C(=O)c1ccc(C(=N)N)cc1)C(CCCC)C(C)(C)C(=O)N1CCC(CC(=O)O)CC1 (stereo not given) | 363 | 1400 | 1.5 |  |  |  |
| CC(NC(=O)c1ccc(C(=N)N)cc1F)C(C)(C)C(=O)N1CCC(CC(=O)O)CC1 (stereo not given) | 4.3 | 76 | 1.4 |  |  |  |
| CCOC(=O)CC1CCN(C(=O)C(C)(C)C(CC)NC(=O)c2ccc(C(=N)N3CCCC3)cc2F)CC1 (stereo not given) | 7 | 89 | 2.07 | 194 | 1 |  |
| CC(C)(C(=O)N1CCC(CC(=O)O)CC1)C(NC(=O)c1ccc(C(=N)N)cc1Cl)c1ccccc1 (stereo not given) | 27.3 | 370 | 1.25 |  |  |  |
| CCOC(=O)CC1CCN(C(=O)C(C)(C)C(CC)NC(=O)c2ccc(C(=N)N3CCN(C)CC3)cc2F)CC1 (stereo not given) | 5.4 | 72 | 1.77 | 392 | 2 |  |
| CCC(NC(=O)c1ccc(C(=N)N)cc1F)C(C)(C)C(=O)N1CCC(CC(=O)O)CC1 (stereo not given) | 2.7 | 62 | 1.48 |  |  |  |
